Neddylation inh = inhibitors of human cullin neddylation | TR-FRET cullin neddylation, biochemical | calls only at 25 µM | AID 651699 | 0.58% of 360,000 active | P61081+Q13564; in the data active = inhibition above about 36%
NR2E3 ag-1 = agonists of human nuclear receptor NR2E3; AID 2300; 0.12% of 320,000 active; inhibition of corepressor binding, % at 4.78 µM; Q9Y5X4; GST-NR2E3/biotin-RetCOR TR-FRET, 1536-well;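 active = percent inhibition above the cutoff of mean plus 3 SD of all tested compounds, set per screening campaign, cut at about 20% in these data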;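 note: 0% = DMSO wells and 100% = biotin wells as full block of FRET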
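Assay system: NR2E3–RetCOR corepressor complex. Quantity: 1.35 nM GST-NR2E3. Buffer or medium: pH 7.5 Tris-based buffer. Reagent: biotinylated RetCOR corepressor at 7 nM final. Schedule: 5 h at 4 °C. Detection: TR-FRET, emission read at 617 and 671 nm. Replicates: one well per compound, singlicate testing.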
Rev-erbA mod = modulators of human Rev-erb alpha DNA binding; P20393; Rev-erbα–FITC-DNA binding, fluorescence polarization, 90 min; activity, % at 10 µM; 0.79% of 370,000 active; AID 1259318;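 active = activity above about 14%, limit read from the data; passing the limit was not always enough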;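 note: 0% = DMSO wells with 35 nM protein and 100% = DMSO wells with 750 nM protein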
Target sequence (P20393 whole entry, looked up): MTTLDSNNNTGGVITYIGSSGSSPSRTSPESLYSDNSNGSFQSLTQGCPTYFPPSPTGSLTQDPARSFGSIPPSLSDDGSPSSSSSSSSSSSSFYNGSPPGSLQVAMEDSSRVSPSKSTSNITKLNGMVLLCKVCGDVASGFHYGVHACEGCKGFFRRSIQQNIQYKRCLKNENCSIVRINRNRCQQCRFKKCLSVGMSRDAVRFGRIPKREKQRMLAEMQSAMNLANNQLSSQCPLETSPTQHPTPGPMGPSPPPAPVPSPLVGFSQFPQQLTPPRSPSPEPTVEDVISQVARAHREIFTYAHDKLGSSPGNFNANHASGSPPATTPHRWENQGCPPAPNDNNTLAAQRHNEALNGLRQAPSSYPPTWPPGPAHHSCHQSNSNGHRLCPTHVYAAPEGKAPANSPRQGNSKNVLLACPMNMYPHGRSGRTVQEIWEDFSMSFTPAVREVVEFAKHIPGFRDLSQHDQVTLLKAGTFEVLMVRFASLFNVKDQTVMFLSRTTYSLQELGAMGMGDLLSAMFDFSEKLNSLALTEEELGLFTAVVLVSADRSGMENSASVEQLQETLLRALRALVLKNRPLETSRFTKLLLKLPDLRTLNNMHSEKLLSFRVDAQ
NR2E3 ag-2 = human photoreceptor-specific nuclear receptor agonism. inhibition of corepressor binding, % at 3.98 µM. CHO-S Gal4-NCOR/VP16-NR2E3 two-hybrid, luciferase. AID 602229. 0.35% of 360,000 active. Q9Y5X4;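 active = inhibition above the mean of all tested compounds plus 3 SD, cut at about 70% in these data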;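 note: 0% = DMSO with NR2E3 transfected cells and 100% = cells lacking NR2E3 construct; higher means lower luciferase signal from less NR2E3 corepressor binding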
PG9 Ab binder = binds the HIV-1 gp120 antibody PG9; AID 624416; 0.43% of 360,000 active; TR-FRET gp120-PG9 antibody binding; inhibition, % at 6.7 µM; in the data active = inhibition above about 8.5%
PG9 bind confirm = confirmation of small molecules binding HIV-1 gp120 antibody PG9; shares compounds with PG9 Ab binder; TR-FRET PG9 antibody binding, biochemical; inhibition, % at 6.7 µM; 90% of 1,500 active; in the data active = inhibition above about 9%
PGV04 Ab binding = PGV04 control antibody binding, counter-screen. inhibition, % at 6.7 µM. 95% of 1,500 active. TR-FRET PGV04 antibody-gp120 binding, biochemical. shares compounds with PG9 Ab binder; in the data active = inhibition above about 9.5%
PG9 bind DR = small molecules binding HIV-1 gp120 antibody PG9; shares compounds with PG9 Ab binder; TR-FRET PG9 antibody-gp120 binding inhibition; IC50, µM; 95 tested, under 10 active; AID 651848; in the data active = IC50 below about 10 µM
PGV04 binding DR = binds control antibody PGV04 in PG9 counter-screen; AID 651937; TR-FRET binding to control antibody PGV04; 20% of 95 active; shares compounds with PG9 Ab binder; IC50, µM
PG126 DR counter = binds control antibody PG126 in PG9 counter-screen | shares compounds with PG9 Ab binder | TR-FRET binding to antibody PG126, counterscreen | IC50, µM | 20% of 95 active
Neddyl inh conf = cullin neddylation inhibition, confirmation. shares compounds with Neddylation inh. TR-FRET cullin neddylation biochemical assay. calls only at 25 µM. 13% of 1,800 active. AID 652217; in the data active = inhibition above about 40%;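 note: neddylation substrate is the cullin 1 ring ligase complex with SKP2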
NR1D1 mod conf = Rev-erb alpha (human) modulation, hit confirmation | activation, % at 25 µM | Rev-erb alpha FITC-DNA binding, fluorescence polarization, 90 min | shares compounds with Rev-erbA mod | 61% of 3,000 active;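 active = activation at or above a set limit, or at least 3 SD above the negative control mean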;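 note: 0% = 35 nM protein with DMSO and 100% = 750 nM protein high control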
RORg DNA counter = affects RORgamma DNA binding in a Rev-erb alpha counter-screen; shares compounds with Rev-erbA mod; purified RORgamma protein-FITC-DNA binding, fluorescence polarization; IC50, µM; 8% of 910 active; AID 1259320;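 active = Compounds whose fitted half-maximal concentration for disrupting protein-DNA binding is below 10 micromolar; the record names Rev-erb in its text, so the target is in doubt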
Starred values were filed as active, the others as inactive; i = inactive; · = no result given; + = active, no number. This is a sample that favours compounds with a hit; in the whole collection about 2% have one here. Cut-off read from the data, not from the text of the source, unless noted: active = IC50 below about 9 µM; inactive = the rest.

SMILES | Neddylation inh | NR2E3 ag-1 | Rev-erbA mod | NR2E3 ag-2 | PG9 Ab binder | PG9 bind confirm | PGV04 Ab binding | NR1D1 mod conf | others
CCCCCC1C(C(=O)OCC)C(=O)NC1(C(=O)OCC)C(=O)OCC (centres undefined) | i | · | -6.1 | -10.0 | -3.0 | · | · | ·
NCc1ccc(OCCCN2CCC(C(O)(C3=CCCC3)c3ccccc3)CC2)cc1 (centres undefined) | · | · | -0.6 | · | -0.7 | · | · | ·
CCCn1c(=O)c(-c2nc3ccccc3[nH]2)c(O)c2ccccc21 | i | -0.1 | 26.5* | 16.0 | 50.0* | 61.9* | 70.9* | -4.1
Cc1cc(NC(=O)CSc2nc(C(C)C)nc3ccccc23)no1 | i | 2.7 | 0.9 | 8.6 | 1.8 | · | · | ·
Cc1ccc(OCC(=O)Nc2ccc(S(=O)(=O)Nc3ccccn3)cc2)cc1C | i | 14.1 | 28.6* | -6.1 | 49.9* | 40.9* | 45.2* | 21.6*
CCOC(=O)Nc1c(C(=O)OC)[nH]c2cccc(OC)c12 | + | -0.3 | -2.4 | -17.6 | -1.8 | · | · | · | Neddyl inh conf=i
O=C(O)c1cccc(Nc2c3ccccc3nc3ccccc23)c1 | + | -0.8 | -2.1 | -18.9 | -6.1 | · | · | · | Neddyl inh conf=i
Cc1cc(C)nc(-n2nc(C)c3c(C(=O)O)cc(-c4cccc(Br)c4)nc32)n1 | + | -1.7 | -0.7 | 15.5 | 0.2 | · | · | · | Neddyl inh conf=i
CC(=O)Nc1sc(C)c(C)c1C(=O)OCC(=O)NCc1ccc(F)cc1 | i | 5.3 | 17.1* | -22.4 | 9.3* | 13.2* | 19.3* | 15.5*
COC(=O)c1cccc([N+](=O)[O-])c1CN1CCCC(C(N)=O)C1 (centres undefined) | + | 1.2 | -4.7 | -33.0 | -0.3 | · | · | · | Neddyl inh conf=i
COCCCNc1nc2ccccc2nc1NS(=O)(=O)c1ccc(C)cc1 | i | -2.7 | -0.2 | 11.4 | 3.9 | · | · | ·
COCCn1c(SCc2cccc([N+](=O)[O-])c2)nc2ccccc2c1=O | i | 3.5 | 4.8 | -24.9 | 0.8 | · | · | ·
Cc1ccc(CNC(=O)c2nnn(CC(=O)Nc3cccc(C)c3C)c2N)cc1 | i | -1.6 | 27.2* | 17.6 | -0.7 | · | · | 22.1*
O=C(Nc1nc(-c2ccccc2)nc2ccccc12)c1ccc(F)cc1 | i | 4.4 | 1.9 | 0.9 | 11.0* | 15.8* | 27.1* | ·
CCn1c(=O)c(-c2nc3ccccc3[nH]2)c(O)c2ccccc21 | · | 3.8 | 31.9* | · | 44.5* | 42.6* | 49.4* | 1.2
Cc1nc(SCC(=O)Nc2ccc3c(c2)OCCO3)c2oc3ccccc3c2n1 | i | 7.7 | 294.1* | -2.6 | 33.2* | 37.6* | 24.0* | 301.9* | PG9 bind DR=i;PGV04 binding DR=i;PG126 DR counter=i
Cc1cc(C)c2c(n1)nn1c(N3CCN(c4ccccc4C)CC3)cc(C)nc21 | i | -3.1 | 70.6* | -20.7 | 2.6 | · | · | 26.0*
CCCCOc1ccc(S(=O)(=O)NC(=O)C2(C)CCN2C(=O)c2c(C)noc2C)cc1 (centres undefined) | i | · | -0.8 | -23.9 | -1.5 | · | · | ·
CCC(=O)c1cn(CC(=O)Nc2ccc(C)cc2)c2ccccc12 | i | 6.9 | 15.8 | -12.8 | 11.4* | 12.9* | 17.5* | ·
COC(=O)C1CN(Cc2cn(CCOC(C)=O)nn2)CCS(=O)(=O)N1Cc1ccc(F)cc1 (centres undefined) | · | · | -7.9 | · | · | · | · | ·
Cc1nc2sc(C(=O)OCC(=O)N3c4ccccc4CC3C)c(C)c2c(=O)[nH]1 (centres undefined) | i | 2.0 | 19.5* | 15.3 | 9.9* | 20.6* | 26.1* | 14.1
CC1CCN(c2ccccc2NC(=O)c2cc3ccccc3o2)CC1 | + | -2.9 | 3.5 | 4.5 | -1.0 | · | · | · | Neddyl inh conf=i
O=C(CCC1CCCN(C(=O)c2cc(F)ccc2F)C1)N1CCN(c2ccccn2)CC1 (centres undefined) | i | · | -1.6 | 6.1 | 0.4 | · | · | ·
CCOC(=O)c1cnc2cc(-c3ccc(Br)cc3)nn2c1C | i | 2.3 | 17.9* | -35.1 | 9.4* | 6.5 | 6.9 | 10.2
Cc1ccc(S(=O)(=O)N2CCC(c3nc4ccccc4o3)CC2)s1 | · | · | -5.6 | · | · | · | · | ·
SMILES | Neddylation inh | NR2E3 ag-1 | Rev-erbA mod | NR2E3 ag-2 | PG9 Ab binder | PG9 bind confirm | PGV04 Ab binding | NR1D1 mod conf | others
Cc1cc(OCC(=O)Nc2cccnc2)c2c(C)c(C)c(=O)oc2c1 | · | -57.3 | 19.1* | -2.2 | 15.0* | 14.0* | 16.3* | -0.4
O=C(O)CN(c1ccccn1)S(=O)(=O)c1ccccc1 | + | 2.3 | 3.1 | -6.7 | 0.1 | · | · | · | Neddyl inh conf=i
Cc1ccc(O)c(/C=N/NC(=O)CN2CCCC2)c1 | + | -0.7 | 1.2 | -11.9 | -0.4 | · | · | · | Neddyl inh conf=i
CCCNC(=O)C1(C)CCN(Cc2ccc(OCc3ccccc3)cc2)C1 (centres undefined) | i | · | -5.5 | -17.9 | 2.3 | · | · | ·
CCc1nc(SCC(=O)Nc2ccc3c(c2)OCCO3)c2oc3ccccc3c2n1 | i | -0.6 | 172.3* | -7.2 | 50.5* | 67.6* | 83.5* | 168.5* | RORg DNA counter=i
CC(C)[C@H]1/C(=C/C2CC2)N2C(=O)C[C@H](c3ccccc3)N=C2N1C | · | · | 2.2 | · | · | · | · | ·
CCC1CCCCN1CCCNC(=O)CCC(=O)N1CCOc2ccccc21 (centres undefined) | i | 0.9 | 5.9 | -12.9 | -2.9 | · | · | ·
CCC(=O)Nc1ccc(N2CCN(C(=O)c3ccccc3C)CC2)cc1 | i | -0.4 | -0.1 | 0.5 | -0.2 | · | · | ·
COC(=O)Cc1nnn2c1[C@H](C)[C@@H](OC)c1ccccc1-2 | · | · | 1.9 | · | -1.5 | · | · | ·
C=CCn1c(-c2ccc(S(=O)(=O)N3CCOCC3)cc2)csc1=Nc1ccccc1 | i | 0.0 | -1.3 | 22.6 | -0.1 | · | · | ·
[O-][n+]1ccccc1SSc1cccc[n+]1[O-] | · | · | -0.5 | · | · | · | · | ·
